Measurements: ChEMBL document CHEMBL1133501, “Conformationally constrained anesthetic steroids that modulate GABA(A) receptors” (J Med Chem, 2000)

Tests used:
Mus musculus = assay: Hypnotic dose required to cause a loss of righting reflex for a minimum period of 30 s in 50 percent of treated mice after intravenous administration.; assay type: functional
In short: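 Mice given steroid intravenously. The endpoint was loss of righting reflex lasting at least 30 s. The dose producing this in 50% of treated mice (HD50) was derived by probit analysis and expressed in µmol·kg-1.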

[1] = target: GABA-A receptor; anion channel; assay: Inhibition of binding of tert-butyl bicyclophosphorothionate ([35 S]TBPS) at Gamma-aminobutyric acid A receptor from rat whole brain membranes; assay type: cell membranes, Membrane

C[C@]12CC[C@H]3[C@@H](CC[C@H]4CC(O)CC[C@@]43C)[C@@H]1CC(=O)C2 (stereo not given in full)
HD50 (Mus musculus): 134.7 µM/kg

C[C@]12CC[C@@H](O)C[C@@H]1CC[C@@H]1[C@@H]2CC[C@]2(C)[C@@H]3O[C@@H]3C[C@@H]12
IC50 [1]: 5.35 µM | HD50 (Mus musculus): 68.4 µM/kg

CC(=O)[C@H]1CC[C@H]2[C@@H]3CC[C@H]4C[C@H](O)CC[C@]4(C)[C@H]3CC[C@]12C [BREXANOLONE]
IC50 [1]: 0.155 µM | HD50 (Mus musculus): 10 µM/kg

C[C@]12CC[C@@H](O)C[C@H]1CC[C@@H]1[C@@H]2CC[C@@]2(C)[C@H]1C[C@@H]1O[C@@H]12
IC50 [1]: 0.159 µM | HD50 (Mus musculus): 38 µM/kg

C[C@]12CC[C@@H](O)C[C@@H]1CC[C@@H]1[C@@H]2CC[C@]2(C)[C@@H](C(=O)CO)CC[C@@H]12
IC50 [1]: 0.192 µM | HD50 (Mus musculus): 18.5 µM/kg

C[C@]12CC[C@@H](O)C[C@@H]1CC[C@@H]1[C@@H]2CC[C@@]2(C)[C@H]1CC[C@@]21CO1
IC50 [1]: 0.055 µM | HD50 (Mus musculus): 19.8 µM/kg

C[C@]12CC[C@@H](O)C[C@@H]1CC[C@@H]1[C@@H]2CC[C@@]2(C)[C@H]1CC[C@@]21CCO1
IC50 [1]: 0.232 µM | HD50 (Mus musculus): 62.8 µM/kg

C[C@]12CC[C@@H](O)C[C@@H]1CC[C@@H]1[C@@H]2CC[C@]2(C)C(=O)CC[C@@H]12 [ANDROSTERONE]
IC50 [1]: 1.37 µM | HD50 (Mus musculus): 68.9 µM/kg

C[C@]12CC[C@@H](O)C[C@@H]1CC[C@@H]1[C@@H]2CC[C@@]2(C)[C@H]1C[C@@H]1CO[C@@H]12
IC50 [1]: 2.53 µM | HD50 (Mus musculus): 146.9 µM/kg

CO[C@H]1CC[C@H]2[C@@H]3CC[C@H]4C[C@H](O)CC[C@]4(C)[C@H]3CC[C@]12C
IC50 [1]: 0.21 µM | HD50 (Mus musculus): 23.1 µM/kg

C[C@]12CC[C@@H](O)C[C@@H]1CC[C@@H]1[C@@H]2CC[C@@]2(C)[C@H](C#N)CC[C@@H]12
IC50 [1]: 1.24 µM | HD50 (Mus musculus): 114.9 µM/kg

C[C@]12CC[C@@H](O)C[C@H]1CC[C@@H]1[C@@H]2CC[C@@]2(C)[C@H]1CC[C@@]21CO1
IC50 [1]: 0.221 µM | HD50 (Mus musculus): 22.6 µM/kg

CC(=O)[C@H]1CC[C@H]2[C@@H]3CC[C@@H]4C[C@H](O)CC[C@]4(C)[C@H]3CC[C@]12C [ELTANOLONE]
IC50 [1]: 0.145 µM | HD50 (Mus musculus): 9.5 µM/kg

CC(=O)[C@H]1CC[C@H]2[C@@H]3CC[C@H]4C[C@H](O)CC[C@]4(C)[C@H]3C(=O)C[C@]12C [ALFAXALONE]
HD50 (Mus musculus): 6.3 µM/kg

C[C@]12CC[C@@H](O)C[C@@H]1CC[C@@H]1[C@@H]2CC[C@]2(C)[C@@H](O)CC[C@@H]12 [ANDROSTANDIOL]
IC50 [1]: 1.87 µM | HD50 (Mus musculus): 239.4 µM/kg

C[C@]12CC[C@@H](O)C[C@@H]1CC[C@@H]1[C@@H]2CC[C@@]2(C)[C@H]1C[C@@H]1O[C@@H]12
IC50 [1]: 0.255 µM | HD50 (Mus musculus): 17.3 µM/kg
